Measured values as given in PMC4278532 (Environmental Toxicology and Chemistry / Setac, 2014).

Legend:
[1] = biological target: T1, human aryl hydrocarbon receptor (AhR) (Homo sapiens, UniProt P35869); assay: Yeast bioassay; type: cell-based; details: for concentration at which the bioassay response showed signs of saturation: Figure 3
Outline: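 Engineered S. cerevisiae YCM3 (W303a-derived) carries chromosomal full-length human AhR/ARNT under the galactose promoter and a 5×XRE-LacZ plasmid. Kept in glucose medium, diluted to A600 0.04 in 2% galactose medium, exposed 18 h at 30 °C (1% DMSO vehicle). ONPG assay pH 7.0, ~5 min, 37 °C, Na2CO3 stop. A405 normalized to A600, % of 1 µM β-naphthoflavone. Two-parameter fit; n = 4, ≥3 experiments.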

YCM3 yeast cells = assay: Toxicity to the yeast cells; type: cell-based, Saccharomyces cerevisiae; details: for toxicity to the yeast cells: compared with 2-MP, 3-MP, 4-MP, tested up to 100 µM; for concentrations toxic to the yeast cells: 18 h, precluded data collection
AhR = details: cited from earlier work
[2] = biological target: T1, human aryl hydrocarbon receptor (AhR); details: cited from earlier work

T1 sequence (P35869 11-848): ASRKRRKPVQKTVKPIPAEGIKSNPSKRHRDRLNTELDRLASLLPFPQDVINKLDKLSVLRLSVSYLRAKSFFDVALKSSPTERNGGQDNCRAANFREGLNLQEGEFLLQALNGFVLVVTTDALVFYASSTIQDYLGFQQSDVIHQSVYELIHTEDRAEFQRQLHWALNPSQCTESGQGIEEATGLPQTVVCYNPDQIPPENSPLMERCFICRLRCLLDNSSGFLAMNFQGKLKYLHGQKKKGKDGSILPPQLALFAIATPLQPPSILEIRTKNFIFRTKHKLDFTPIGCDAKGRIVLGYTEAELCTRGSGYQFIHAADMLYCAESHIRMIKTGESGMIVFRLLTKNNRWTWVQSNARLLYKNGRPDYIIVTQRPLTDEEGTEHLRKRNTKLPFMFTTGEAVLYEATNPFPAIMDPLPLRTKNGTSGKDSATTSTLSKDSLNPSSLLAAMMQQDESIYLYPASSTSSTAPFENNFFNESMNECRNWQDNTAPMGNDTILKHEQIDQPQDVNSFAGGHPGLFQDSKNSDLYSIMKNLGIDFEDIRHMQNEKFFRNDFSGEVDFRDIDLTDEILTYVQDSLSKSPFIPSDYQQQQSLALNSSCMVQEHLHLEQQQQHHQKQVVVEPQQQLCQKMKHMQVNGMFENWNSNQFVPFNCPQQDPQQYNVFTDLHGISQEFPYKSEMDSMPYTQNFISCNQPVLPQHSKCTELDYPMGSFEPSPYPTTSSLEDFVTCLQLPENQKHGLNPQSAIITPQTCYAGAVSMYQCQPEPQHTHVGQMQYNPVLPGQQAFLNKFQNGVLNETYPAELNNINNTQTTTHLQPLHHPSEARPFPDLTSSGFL
T1 sequence (P27540 whole entry partner): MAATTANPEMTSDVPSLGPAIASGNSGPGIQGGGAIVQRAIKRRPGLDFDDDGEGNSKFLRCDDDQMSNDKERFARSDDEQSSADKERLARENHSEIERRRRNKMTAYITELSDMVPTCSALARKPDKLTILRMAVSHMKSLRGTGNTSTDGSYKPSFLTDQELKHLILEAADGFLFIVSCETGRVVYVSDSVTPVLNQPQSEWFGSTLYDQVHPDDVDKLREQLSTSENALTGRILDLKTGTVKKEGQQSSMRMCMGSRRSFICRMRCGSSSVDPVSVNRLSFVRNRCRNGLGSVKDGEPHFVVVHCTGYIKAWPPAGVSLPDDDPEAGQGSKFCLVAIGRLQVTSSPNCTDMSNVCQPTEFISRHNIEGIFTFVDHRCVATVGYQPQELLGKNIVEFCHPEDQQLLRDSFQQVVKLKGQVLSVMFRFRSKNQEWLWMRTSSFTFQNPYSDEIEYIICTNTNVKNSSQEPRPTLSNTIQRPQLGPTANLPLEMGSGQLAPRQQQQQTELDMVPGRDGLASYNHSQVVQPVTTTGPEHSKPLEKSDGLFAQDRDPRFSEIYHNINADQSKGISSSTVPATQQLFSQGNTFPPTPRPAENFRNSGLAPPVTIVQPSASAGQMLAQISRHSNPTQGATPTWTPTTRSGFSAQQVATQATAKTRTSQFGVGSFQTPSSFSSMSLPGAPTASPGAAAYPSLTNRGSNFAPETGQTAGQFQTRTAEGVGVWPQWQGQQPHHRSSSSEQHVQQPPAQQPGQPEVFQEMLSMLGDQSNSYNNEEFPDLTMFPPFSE

| concentration at which the bioassay response showed signs of saturation [1] [µM] | Structure (SMILES) | concentrations toxic to the yeast cells (YCM3 yeast cells) | AhR activation in a rat liver system (AhR) | also measured |
| --- | --- | --- | --- | --- |
| 100 | c1ccc2c(c1)ccc1ccccc12 [Phenanthrene, phenanthrene, reference compound] |  |  | toxicity to the yeast cells (YCM3 yeast cells): less toxic to the yeast cells |
|  | Cc1ccc2c(ccc3ccccc32)c1 [2-MP, 2-methylphenanthrene] | above 50 µM | stronger than 9-MP |  |
| 30 | Cc1cccc2c1ccc1ccccc12 [1-MP, 1-methylphenanthrene] |  | stronger than 9-MP |  |
|  | c1ccc2c(c1)cc1ccc3cccc4ccc2c1c34 [benzo[a]pyrene] |  |  | activity in this yeast bioassay [2]: very potent activator |
|  | Cc1cccc2ccc3ccccc3c12 [4-MP, 4-methylphenanthrene] | above 50 µM |  |  |
|  | Cc1ccc2ccc3ccc(C)cc3c2c1 [3,6-DMP, 3,6-dimethylphenanthrene] |  |  | signal in the bioassay relative to that produced by phenanthrene and the monomethylated derivatives [1]: approximately 50% |
|  | O=c1cc(-c2ccccc2)oc2ccc3ccccc3c12 [β-NF, β-naphthoflavone] |  |  | AhR agonism ([2]; positive control): strong agonist |
|  | Cc1ccc2ccc3ccccc3c2c1 [3-MP, 3-methylphenanthrene] | above 50 µM | stronger than 9-MP |  |

| Structure (SMILES) | concentration at which the bioassay response showed signs of saturation [1] [µM] | concentrations toxic to the yeast cells (YCM3 yeast cells) | AhR activation in a rat liver system (AhR) | also measured |
| --- | --- | --- | --- | --- |
| Cc1cc2ccccc2c2ccccc12 [9-MP, 9-methylphenanthrene] | 100 |  |  | toxicity to the yeast cells (YCM3 yeast cells): less toxic to the yeast cells |
